The subject of data set [1] is neuronal Kv7. The note with it: read-out: IC50, neuronal Kv7 inhibition; cited from earlier work.
The target of data set [2] is Kv7.2/Kv7.3 channels (Homo sapiens, UniProt O43525+O43526). The class given is cell-based. The method in brief:
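CHO cells stably expressing Kv7.2/Kv7.3 were grown in F12 with 10% FBS and 600 μg/mL G418. Cells were recorded by amphotericin B (250 μg/mL) perforated patch at room temperature. Internal was KCl 150, MgCl2 5, HEPES 10 mM, pH 7.4; external was NaCl 160, KCl 2.5, MgCl2 1, CaCl2 2, glucose 10, HEPES 20 mM, pH 7.4. Current was measured at 0 mV. Activation used −110 to 30 mV steps (10 mV increments) then 0 mV, with a Boltzmann fit. IC50 came from a logistic fit; τ from a single exponential.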

Data set [3] relates to hippocampal neurons. The class given is cell-based, rat. The settings on record: for depolarizing shift of resting membrane potential (RMP): hippocampal neurons.
The target of data set [4] is T1, Kv7.2 channel (Homo sapiens, UniProt O43526). The experiment in a line: Single-channel recordings. The format is cell-based. The method, boiled down:
(§1)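 Cell-attached single-channel recording was done at room temperature on transfected HEK293T cells. Pipettes (8–10 MΩ) held bath solution: NaCl 150, KCl 5, MgCl2 1, CaCl2 2, HEPES 10 mM, pH 7.4. Data were […] and filtered at 0.8–1 kHz. Patch potential of 0 mV was set from Vm = RMP − Vpipette, with RMP from current clamp. Open probability and conductance came from all-point amplitude histograms, with recordings before and after drug.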

Data set [5] has as its system native M-current in hippocampal neurons. The experiment in a line: Native M-current recording in cultured hippocampal neurons. The format is cell-based, rat. The note with it: measured at −20 mV.
Data set [6] has as its system Kv7.1-Kv7.4 channels. The settings on record: read-out: IC50, inhibition of Kv7.1-Kv7.4 channels; cited from earlier work.
Data set [7] deals with Kv7.5. The settings on record: read-out: IC50, inhibition of Kv7.5; cited from earlier work.
The target in data set [8] is F240A Kv7.2 channel (Homo sapiens, UniProt O43526, F240A). The experiment in a line: Whole-cell patch-clamp of F240A Kv7.2 mutant in HEK293T cells. The settings on record: HEK-293T, read-out: inhibition of F240A Kv7.2 current. The class given is cell-based. The method, boiled down: (§2)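 Alanine point mutants of human Kv7.2 were made by site-directed mutagenesis and verified by sequencing. Wild-type or mutant channels were expressed in HEK293T cells and recorded by perforated whole-cell patch clamp at room temperature. Currents were recorded before and after 10 or 30 µM test compound, and inhibition was normalized and compared with wild-type Kv7.2. n = 3–6.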
For orientation: In patch-clamp work, channel activity is measured electrically.

The target in data set [9] is F305A Kv7.2 channel (Homo sapiens, UniProt O43526, F305A). Kind of data set: Whole-cell patch-clamp of F305A Kv7.2 mutant in HEK293T cells. The format is cell-based. The settings on record: 10 or 30 µM paroxetine, vs WT Kv7.2. The method in brief: as §2
Data set [10] addresses Kv7.5 (Homo sapiens, UniProt Q9NR82). Kind of data set: Perforated whole-cell patch-clamp of Kv7.5 current in transfected HEK293T cells. The format is cell-based. The method in brief:
(§3)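 Human Kv7.2 or Kv7.5 cDNA in pcDNA3.1 was co-transfected with GFP into HEK293T cells using lipofectamine 2000 and recorded 24 h later. Recording used perforated patch (amphotericin B 250 μg/mL in pipette) with internal KCl 150, MgCl2 5, HEPES 10 mM, pH 7.4, and external NaCl 160, KCl 2.5, MgCl2 1, CaCl2 2, glucose 10, HEPES 20 mM, pH 7.4, at room temperature. IC50 came from a logistic fit, activation curves from Boltzmann fits, and τ values from single exponentials (activation 0 mV, deactivation −120 mV).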

The target in data set [11] is Kv7.2/Kv7.3 single-channels (Homo sapiens, UniProt O43525+O43526). The experiment in a line: Single-channel recordings. The format is cell-based. The settings on record: paroxetine 3 μΜ. The method in brief:
as §1

Data set [12] concerns the target Kv7.2 D212A/Kv7.3 heteromeric channels (Homo sapiens, UniProt O43525+O43526, D212A). The experiment in a line: Whole-cell patch-clamp of Kv7.2 D212A/Kv7.3 heteromeric channels. The format is cell-based.
The target in data set [13] is Kv7.4 (Homo sapiens, UniProt P56696). The experiment in a line: Perforated whole-cell patch-clamp of Kv7.4 current in transfected HEK293T cells. The class given is cell-based.
The subject of data set [14] is GIRK1/2 channels. The settings on record: read-out: IC50, GIRK1/2 channels; cited from earlier work.
The test system of data set [15] is Kv3.1 channels. The note with it: read-out: IC50, Kv3.1 channels; cited from earlier work.
For data set [16], the target named is Kv7.2 D212A channel (Homo sapiens, UniProt O43526, D212A). The experiment in a line: Whole-cell patch-clamp of Kv7.2 D212A mutant channel. The format is cell-based.
The target in data set [17] is W236A Kv7.2 channel (Homo sapiens, UniProt O43526, W236A). The experiment in a line: Whole-cell patch-clamp of W236A Kv7.2 mutant in HEK293T cells. The format is cell-based. The note with it: HEK-293T, read-out: inhibition of W236A Kv7.2 current. The method, boiled down:
as §2

The target of data set [18] is L299A Kv7.2 channel (Homo sapiens, UniProt O43526, L299A). The experiment in a line: Whole-cell patch-clamp of L299A Kv7.2 mutant in HEK293T cells. The class given is cell-based. The settings on record: HEK-293T, read-out: inhibition of F299A Kv7.2 current. The method, boiled down: as §2
In data set [19] the target is T1, Kv7.2 channel. The experiment in a line: Perforated whole-cell patch-clamp of Kv7.2 current in transfected HEK293T cells. The format is cell-based. The method, boiled down:
as §3

For data set [20] the following is noted: daily dosage of 20 mg, patients with depression; cited from earlier work.
Data set [21] addresses Kv7.1 (Homo sapiens, UniProt P51787). Kind of data set: Perforated whole-cell patch-clamp of Kv7.1 current in transfected HEK293T cells. The format is cell-based.
For data set [22], the system named is F304A Kv7.2 channel. The experiment in a line: Whole-cell patch-clamp of F304A Kv7.2 mutant in HEK293T cells. The format is cell-based, human. The note with it: 10 or 30 µM paroxetine, vs WT Kv7.2. The method, boiled down:
as §2

The values that follow come from paper PMC11965407 (Translational Psychiatry, 2025).

Structures are written as SMILES. “Also recorded” adds a separate entry of the source. Counter-ions that a name gives are not always drawn. Like-named read-outs stand apart in the source and are kept apart here.

Kv7.5 (Homo sapiens, UniProt Q9NR82), sequence (Q9NR82 whole entry): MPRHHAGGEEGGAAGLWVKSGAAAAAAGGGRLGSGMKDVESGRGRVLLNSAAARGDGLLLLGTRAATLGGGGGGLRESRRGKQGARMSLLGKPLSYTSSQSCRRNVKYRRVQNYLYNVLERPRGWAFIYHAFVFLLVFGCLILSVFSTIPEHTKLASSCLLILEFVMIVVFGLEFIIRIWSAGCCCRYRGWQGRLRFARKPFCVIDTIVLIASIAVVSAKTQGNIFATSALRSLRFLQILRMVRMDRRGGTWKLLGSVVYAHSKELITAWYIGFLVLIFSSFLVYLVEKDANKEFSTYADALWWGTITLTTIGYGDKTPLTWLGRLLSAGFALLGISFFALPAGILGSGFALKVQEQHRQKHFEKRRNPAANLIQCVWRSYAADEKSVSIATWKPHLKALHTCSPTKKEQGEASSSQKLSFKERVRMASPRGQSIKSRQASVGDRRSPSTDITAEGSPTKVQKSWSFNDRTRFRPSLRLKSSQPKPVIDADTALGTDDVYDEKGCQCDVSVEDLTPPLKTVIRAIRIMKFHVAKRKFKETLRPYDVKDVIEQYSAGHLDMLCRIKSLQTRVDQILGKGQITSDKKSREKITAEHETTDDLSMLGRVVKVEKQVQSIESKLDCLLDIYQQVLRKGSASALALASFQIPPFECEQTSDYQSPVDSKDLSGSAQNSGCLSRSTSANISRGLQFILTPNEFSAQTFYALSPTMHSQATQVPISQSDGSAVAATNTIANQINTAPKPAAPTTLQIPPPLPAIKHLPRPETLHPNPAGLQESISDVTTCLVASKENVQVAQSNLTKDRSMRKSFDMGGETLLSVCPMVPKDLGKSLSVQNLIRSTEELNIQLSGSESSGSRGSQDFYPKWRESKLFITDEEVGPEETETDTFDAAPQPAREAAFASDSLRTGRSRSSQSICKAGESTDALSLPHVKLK
Kv7.1, sequence (P51787 whole entry): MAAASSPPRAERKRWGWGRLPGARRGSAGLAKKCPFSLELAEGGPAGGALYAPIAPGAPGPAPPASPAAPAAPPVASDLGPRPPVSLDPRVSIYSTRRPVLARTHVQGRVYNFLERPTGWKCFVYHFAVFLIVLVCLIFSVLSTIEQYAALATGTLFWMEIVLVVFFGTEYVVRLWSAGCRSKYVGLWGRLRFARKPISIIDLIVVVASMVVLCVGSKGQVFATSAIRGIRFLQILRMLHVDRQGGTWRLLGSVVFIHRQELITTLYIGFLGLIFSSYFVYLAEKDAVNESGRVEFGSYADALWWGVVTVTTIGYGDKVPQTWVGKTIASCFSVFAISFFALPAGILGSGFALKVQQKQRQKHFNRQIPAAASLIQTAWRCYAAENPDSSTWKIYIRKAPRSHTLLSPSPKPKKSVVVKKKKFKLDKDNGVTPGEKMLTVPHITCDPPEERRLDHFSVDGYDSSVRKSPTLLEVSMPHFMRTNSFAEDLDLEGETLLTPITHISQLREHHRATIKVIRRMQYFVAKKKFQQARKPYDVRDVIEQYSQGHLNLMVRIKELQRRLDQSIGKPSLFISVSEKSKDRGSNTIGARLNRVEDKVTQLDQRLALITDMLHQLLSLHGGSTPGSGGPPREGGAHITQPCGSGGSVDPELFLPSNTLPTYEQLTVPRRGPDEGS
Kv7.4, sequence (P56696 whole entry): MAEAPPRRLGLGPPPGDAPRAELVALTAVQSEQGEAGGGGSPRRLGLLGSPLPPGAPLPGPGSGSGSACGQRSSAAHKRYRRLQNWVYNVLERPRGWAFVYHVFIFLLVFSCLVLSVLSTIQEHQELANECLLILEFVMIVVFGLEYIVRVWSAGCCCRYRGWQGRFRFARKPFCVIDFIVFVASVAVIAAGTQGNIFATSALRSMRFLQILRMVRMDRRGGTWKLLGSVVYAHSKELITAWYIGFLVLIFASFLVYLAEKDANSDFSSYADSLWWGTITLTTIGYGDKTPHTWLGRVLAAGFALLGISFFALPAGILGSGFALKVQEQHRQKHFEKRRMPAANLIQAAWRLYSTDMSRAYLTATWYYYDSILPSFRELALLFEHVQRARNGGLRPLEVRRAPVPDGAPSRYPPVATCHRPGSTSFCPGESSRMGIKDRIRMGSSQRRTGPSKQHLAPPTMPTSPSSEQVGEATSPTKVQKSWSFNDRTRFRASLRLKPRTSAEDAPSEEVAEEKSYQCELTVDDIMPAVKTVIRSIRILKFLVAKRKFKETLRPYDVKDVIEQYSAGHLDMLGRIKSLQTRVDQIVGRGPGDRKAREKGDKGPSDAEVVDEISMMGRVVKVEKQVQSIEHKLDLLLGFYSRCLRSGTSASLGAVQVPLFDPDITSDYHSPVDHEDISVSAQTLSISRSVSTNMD

Regarding `CC[C@H](C(=O)Nc1ccccc1N1CCCC1)c1ccccc1` [ML252], the IC50 in data set [1] is 1 to 6 µM.
As to `O=C1c2ccccc2C(Cc2ccncc2)(Cc2ccncc2)c2ccccc21` [XE991], the “inhibition of Kv7.2/Kv7.3 currents recorded at 0 mV” value in data set [2] (3 μM, CHO cells, n = 5) worked out at 81.4 ± 1.5%. Also, the “firings in hippocampal neurons” value in data set [3] (3 μM XE991, n = 6) is reported as “increased firings”. Moreover, the “depolarizing shift of resting membrane potential (RMP)” value was 6.2 ± 2.2 mV in [3] (1 μΜ) and 9.7 ± 1.2 mV in data set [3] (3 μΜ). In addition, the “Kv7.2 single-channel open probability” value in data set [4] (XE991 3 μΜ, control 0.21 ± 0.02) is listed as 0.05 ± 0.01. The Kv7.2 single-channel conductance in [4] (XE991 3 μΜ, control 7.7 ± 0.8 pS) turned out to be 8.0 ± 0.4 pS. For the same compound, the “inhibition of M-current” value in [5] (3 μΜ) turned out to be 21.2 ± 2.0%. The IC50 was 1 to 5 µM in data set [6] and around 60 µM in data set [7].
Turning to `Fc1ccc([C@@H]2CCNC[C@H]2COc2ccc3c(c2)OCO3)cc1` [paroxetine, paroxetine hydrochloride], the inhibition at 10 µM was determined as 46.9 ± 9.7% in [8]; 43.8 ± 6.8% in data set [17]; 59.4 ± 10.4% in data set [18]; 56.6 ± 2.9% in [19] (HEK-293T, read-out: inhibition of WT Kv7.2 current). Moreover, the “effect of F305A mutation on paroxetine-mediated inhibition of Kv7.2” value in [9] was “no notable effect; also recorded: does not significantly affect”. Further, the IC50 in [10] was 37.2 ± 5.2 µM; in data set [12] it was 9.2 ± 1.3 µM; in data set [2], 3.6 ± 0.2 µM; in data set [14] it was 13.8 ± 2.9 µM; in data set [15] it was 9.4 ± 0.5 µM; in [16] it was 41 ± 5.6 µM. Besides, the figures for the IC50 in [19] and in data set [21] were 12.3 ± 6.5 µM and 71.8 ± 7.9 µM, respectively. The “V1/2 of Kv7.5 in presence of paroxetine” value in data set [10] (paroxetine 20 μM, control −32.7 ± 5.7 mV) is recorded as −33.6 ± 6.1 mV. Also, the “τdeactivation (−120 mV) of Kv7.5” value in data set [10] (paroxetine, control 36.7 ± 1.7 ms) worked out at 35.4 ± 5.0 ms. Also, the “τactivation (0 mV) of Kv7.5” value in data set [10] (paroxetine, control 77.4 ± 5.3 ms) was determined as 79.8 ± 17.6 ms. Besides, in [11] (0 mV, cell-attached, control 0.28 ± 0.01), the “open probability of Kv7.2/Kv7.3 single-channels” value is given as 0.13 ± 0.01. The “single-channel conductance of Kv7.2/Kv7.3” value in data set [11] (control 10.9 ± 1.1 pS, not altered) was 10.4 ± 0.9 pS. Moreover, the “reduction of inhibitory effect by D212A mutation versus wild type” value in [12] (Kv7.2 D212A/Kv7.3 vs Kv7.2/Kv7.3) and in data set [16] (Kv7.2 D212A vs Kv7.2) was “approximately three-fold” each time. The inhibition at 3 µM in [2] (CHO, read-out: inhibition of Kv7.2/Kv7.3 currents recorded at 0 mV) was 62.8 ± 6.5%. Moreover, the “τdeactivation (−120 mV) of Kv7.2/Kv7.3” value in data set [2] (paroxetine 3 μΜ, control 14.4 ± 1.1 ms) is 12.6 ± 0.7 ms. Besides, in [2] (paroxetine 3 μΜ, control 94.5 ± 11.0 ms), the “τactivation (0 mV) of Kv7.2/Kv7.3” value turned out to be 112.8 ± 9.0 ms. Besides, the “V1/2 (half activation voltage) of Kv7.2/Kv7.3 in presence of paroxetine” value in data set [2] (paroxetine 3 μΜ, control −3.9 ± 1.2 mV, not significant) is −7.5 ± 3.5 mV. The “V1/2 of Kv7.4 in presence of paroxetine” value in data set [13] (paroxetine 20 μM, control −14.4 ± 3.6 mV) was −15.2 ± 4.3 mV. Moreover, the “τdeactivation (−120 mV) of Kv7.4” value in data set [13] (paroxetine, control 12.1 ± 1.3 ms) was 10.9 ± 1.6 ms. Moreover, the “τactivation (0 mV) of Kv7.4” value in [13] (paroxetine, control 131.5 ± 23.6 ms) turned out to be 131.3 ± 22.9 ms. The “resting membrane potential after drug” value in data set [3] (3 μΜ, from −57.2 ± 3.4 mV) is recorded as −48.6 ± 2.4 mV; in data set [3] (10 μΜ, from −62.2 ± 1.7 mV), −48.5 ± 2.0 mV. In addition, the “firing activity of hippocampal neurons in response to current injection” value in data set [3] (paroxetine at 3 and 10 μΜ) is on record as “significantly increased”. The “Kv7.2 single-channel open probability” value in [4] (paroxetine 10 μM, 0 mV, cell-attached, control 0.19 ± 0.01) is on record as 0.09 ± 0.01. The compound further returned a Kv7.2 single-channel conductance in data set [4] (paroxetine 10 μM, control 7.7 ± 0.4 pS) of 7.7 ± 0.7 pS. The “inhibition of M-current” value in data set [5] (3 μΜ) is 31.5 ± 4.6%; in [5] (10 μΜ) it was 52.4 ± 2.0%. The “τdeactivation (−120 mV) of Kv7.2” value in data set [19] (paroxetine 10 μM, control 24.9 ± 10.0 ms) came out at 18.6 ± 6.9 ms. Also, the “τactivation (0 mV) of Kv7.2” value in data set [19] (paroxetine 10 μM, control 132.6 ± 15.0 ms) turned out to be 141.7 ± 15.8 ms. The “V1/2 of Kv7.2 in presence of paroxetine” value in data set [19] (paroxetine 10 μM, control −12.0 ± 0.8 mV) was −9.1 ± 2.0 mV. Besides, the brain concentrations in data set [20] is 2000 to 14000 nM. Also, the “V1/2 of Kv7.1 in presence of paroxetine” value in [21] (paroxetine 50 μM, control −3.2 ± 2.1 mV, P < 0.05) was 4.6 ± 2.1 mV. Further, the “τdeactivation (−120 mV) of Kv7.1” value in data set [21] (paroxetine near its IC50, control 39.9 ± 3.3 ms) was found to be 27.9 ± 3.6 ms. For the same compound, in data set [22], the “reduction of channel sensitivity to paroxetine by F304A mutation” value is on record as “three-fold”.
